Columns and labels:
Hepatitis C virus = assay: Antiviral activity against HCV 1b replicon in Huh7 cells after 48 hrs; format: functional, organism-based, Hepacivirus hominis; settings: genotype 1b, Huh-7, 48 h
Summary of the method: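 Huh-7 cells carrying a subgenomic genotype 1b replicon with firefly luciferase, kept under 0.5 mg/ml G418. Cells seeded at 1500 per well, dosed after 24 h with fivefold serial dilutions (DMSO ≤1% final), incubated 48 h, then lysed for luciferase read-out. EC50 is the concentration lowering luciferase signal 50% versus untreated control.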

[1] = Inhibition of HCV 1a recombinant full length NS3/4A protease; parameters: species or system Hepatitis C virus subtype 1a
Summary of the method: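 Preincubated 30 min at room temperature, then started with 2 μM FRET substrate RET S1. Fluorescence (ex 355/em 500 nm) followed 20 min. IC50 by non-linear fit; Ki = IC50/(1+S/Km), assuming competitive inhibition.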

Cathepsin B = Cathepsin B (Homo sapiens, UniProt P07858); assay: Inhibition of human cathepsin B
[2] = Inhibition of human chymotrypsin
[3] = Inhibition of human elastase

| SMILES | EC50 (Hepatitis C virus) | Ki [1] | Ki (Cathepsin B) | Ki [2] | Ki [3] |
| --- | --- | --- | --- | --- | --- |
| COc1ccc2c(O[C@H]3CC4C(=O)N(NC(=O)OC(C)(C)C)CCCCCCC=C[C@@H]5C[C@@]5(C(=O)O)NC(=O)[C@@H]4C3)cc(-c3ccccc3)nc2c1 (stereo partly specified) | > 10000 nM | > 10000 nM | – | – | – |
| COc1ccc2c(O[C@@H]3C[C@H]4C(=O)N[C@]5(C(=O)O)C[C@H]5/C=C\CCCCCN(N)C(=O)[C@@H]4C3)cc(-c3ccccc3)nc2c1 | > 10000 nM | 120 nM | – | – | – |
| COc1ccc2c(O[C@@H]3C[C@H]4C(=O)N[C@]5(C(=O)O)C[C@H]5C=CCCCCN(C)C(=O)[C@@H]4C3)cc(-c3ccccc3)nc2c1 | 2200 nM | 44 nM | – | – | – |
| COc1ccc2c(O[C@H]3C=C4C(=O)N(N)CCCCC/C=C\[C@@H]5C[C@@]5(C(=O)O)NC(=O)[C@@H]4C3)cc(-c3ccccc3)nc2c1 | 4500 nM | 110 nM | – | – | – |
| COc1ccc2c(O[C@@H]3C[C@H]4C(=O)N[C@]5(C(=O)O)C[C@H]5/C=C\CCCCCN(NC(=O)OC(C)(C)C)C(=O)[C@@H]4C3)cc(-c3ccccc3)nc2c1 | > 10000 nM | 710 nM | – | – | – |
| COc1ccc2c(O[C@@H]3C[C@H]4C(=O)N[C@]5(C(=O)O)C[C@H]5/C=C\CCCN(NC(=O)OC(C)(C)C)C(=O)[C@@H]4C3)cc(-c3ccccc3)nc2c1 | > 10000 nM | 130 nM | – | – | – |
| COc1ccc2c(O[C@H]3C[C@H]4C(=O)NCCCCC=C[C@@H]5C[C@@]5(C(=O)O)NC(=O)[C@@H]4C3)cc(-c3ccccc3)nc2c1 | > 10000 nM | 260 nM | – | – | – |
| COc1ccc2c(O[C@@H]3C[C@H]4C(=O)N[C@]5(C(=O)O)C[C@H]5C=CCCCCN(NC(=O)OC(C)(C)C)C(=O)[C@@H]4C3)cc(-c3ccccc3)nc2c1 | > 10000 nM | 31 nM | – | – | – |
| COc1ccc2c(O[C@@H]3C[C@H]4C(=O)N[C@]5(C(=O)NS(=O)(=O)C6CC6)C[C@H]5C=CCCCCN(NC(=O)OC(C)(C)C)C(=O)[C@@H]4C3)cc(-c3ccccc3)nc2c1 | 530 nM | 0.07 nM | – | – | – |
| COc1ccc2c(O[C@H]3C[C@H]4C(=O)NCCCCC=C[C@@H]5C[C@@]5(C(=O)NS(=O)(=O)C5CC5)NC(=O)[C@@H]4C3)cc(-c3ccccc3)nc2c1 | 4400 nM | 2.2 nM | – | – | – |
| COc1ccc2c(O[C@@H]3C[C@H]4C(=O)N[C@]5(C(=O)NS(=O)(=O)C6CC6)C[C@H]5C=CCCCCN(C)C(=O)[C@@H]4C3)cc(-c3ccccc3)nc2c1 | 9.1 nM | 0.41 nM | 2200 nM | > 5000 nM | > 5000 nM |
| COc1ccc2c(O[C@H]3CC4C(=O)N(N)CCCCCCC=C[C@@H]5C[C@@]5(C(=O)O)NC(=O)[C@@H]4C3)cc(-c3ccccc3)nc2c1 (stereo partly specified) | > 10000 nM | > 10000 nM | – | – | – |
| COc1ccc2c(O[C@@H]3C[C@H]4C(=O)N[C@]5(C(=O)O)C[C@H]5C=CCCCCN(N)C(=O)[C@@H]4C3)cc(-c3ccccc3)nc2c1 | 7600 nM | 6 nM | – | – | – |
| COc1ccc2c(O[C@@H]3C[C@H]4C(=O)N[C@]5(C(=O)NS(=O)(=O)C6CC6)C[C@H]5C=CCCCCN(N)C(=O)[C@@H]4C3)cc(-c3ccccc3)nc2c1 | 33 nM | 0.19 nM | – | – | – |
